In ChEMBL document CHEMBL1128539, “Novel antagonists of platelet-activating factor. 2. Synthesis and structure-activity relationships of potent and long-acting heterofused [1,5]benzodiazepine and [1,4]diazepine derivatives of 2-methyl-1-phenylimidazo[4,5-c]pyridine” (J Med Chem, 1995):

How the values were obtained:
Canis familiaris [1] = test: Duration of action in Conscious Dog at a dose of 0.1 mg/kg po; type: ADME, organism-based, Canis lupus familiaris; set-up: dose 0.1 mg/kg, route oral; settings: in vivo
Canis familiaris [2] = test: Duration of action in Conscious Dog at 0.1 mg/kg po; type: ADME, organism-based, Canis lupus familiaris; set-up: dose 0.1 mg/kg, route oral; settings: in vivo
Outline: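 Conscious dogs. Before dosing, each dog's minimum PAF concentration giving irreversible whole-blood aggregation was set (30–50 nM). Compound was given by gavage in minimal 0.01 M HCl. Blood drawn 2 h later was challenged ex vivo with 10× (or 30×) that PAF level. If uninhibited, a larger second dose was given and blood resampled 2 h later. If inhibited, sampling continued until predose aggregation returned.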

[3] = target: Platelet-activating factor receptor (Oryctolagus cuniculus); test: In vitro antagonist activity against platelet activating factor (PAF) receptor, using washed rabbit platelets
Canis familiaris [4] = test: Duration of action in Conscious Dog at a dose of […] po; type: ADME, organism-based, Canis lupus familiaris; set-up: dose 0.025 mg/kg, route oral; settings: in vivo
Canis familiaris [5] = test: Duration of action in Conscious Dog at a dose of 0.05 mg/kg po; type: ADME, organism-based, Canis lupus familiaris; set-up: dose 0.05 mg/kg, route oral; settings: in vivo
Canis familiaris [6] = test: Duration of action in Conscious Dog at a dose of 0.15 mg/kg po; type: ADME, organism-based, Canis lupus familiaris; set-up: dose 0.15 mg/kg, route oral; settings: in vivo
Canis familiaris [7] = test: Duration of action in Conscious Dog at a dose of 0.5 mg/kg po; type: ADME, organism-based, Canis lupus familiaris; set-up: dose 0.5 mg/kg, route oral; settings: in vivo
Canis familiaris [8] = test: Duration of action in Conscious dog at a dose of 0.2 mg/kg po; type: ADME, organism-based, Canis lupus familiaris; set-up: dose 0.2 mg/kg, route oral; settings: in vivo
Canis familiaris [9] = test: Duration of action in Conscious Dog at a dose of 0.3 mg/kg po; type: ADME, organism-based, Canis lupus familiaris; set-up: dose 0.3 mg/kg, route oral; settings: in vivo
Canis familiaris [10] = test: Duration of action in Conscious Dog at a dose of 0.075 mg/kg po; type: ADME, organism-based, Canis lupus familiaris; set-up: dose 0.075 mg/kg, route oral; settings: in vivo
Canis familiaris [11] = test: Duration of action in Conscious Dog at a dose of […] po; type: ADME, organism-based, Canis lupus familiaris; settings: in vivo
Canis familiaris [12] = test: Duration of action in Conscious Dog at a dose of 0.2 mg/kg po; type: ADME, organism-based, Canis lupus familiaris; set-up: dose 0.2 mg/kg, route oral; settings: in vivo

`Cc1nc2cnccc2n1-c1ccc(C2=Nc3c(-c4ccccc4)nn(C)c3N(C)C(=O)C2)cc1` was tested, and the Duration of action (Canis familiaris [1]) was > 8 h.

`Cc1nnc2n1-c1sc3c(c1C(c1ccccc1Cl)=NC2)CC(C(=O)N1CCOCC1)C3` (centres undefined) [BEPAFANT] gave a Duration of action (Canis familiaris [2]) of 7 h and an IC50 [3] of 73 nM.

With `Cc1nc2cnccc2n1-c1ccc(C2=Nc3c(-c4cccnc4)nn(C)c3N(C)C(=O)C2)cc1` the Duration of action (Canis familiaris [4]) was 9 h and the Duration of action (Canis familiaris [5]) was > 10 h.

Work on `CCN(CC)C(=O)c1cnc2c(c1)N=C(c1ccc(-n3c(C)nc4cnccc43)cc1)CC(=O)N2C` yielded a Duration of action (Canis familiaris [1]) of 4 h.

In the case of `Cc1nn(C)c2c1NC(=O)CC(c1ccc(-n3c(C)nc4cnccc43)cc1)=N2`, the Duration of action (Canis familiaris [6]) is reported as 0 h and the Duration of action (Canis familiaris [7]) is reported as > 8 h.

`Cc1nc2cnccc2n1-c1ccc(C2=Nc3cc(Cl)c(Cl)cc3-n3ccnc3C2)cc1` gave a Duration of action (Canis familiaris [8]) of 7 h.

In the case of `Cc1nn(C)c2c1N=C(c1ccc(-n3c(C)nc4cnccc43)cc1)CC(=O)N2`, the Duration of action (Canis familiaris [9]) is reported as 0 h.

`Cc1nc2cnccc2n1-c1ccc(C2=Nc3c(C4CCCCC4)nn(C)c3N(C)C(=O)C2)cc1` was tested, and the Duration of action (Canis familiaris [4]) was 0 h and the Duration of action (Canis familiaris [10]) was 8 h.

Work on `Cc1nc2cnccc2n1-c1ccc(C2=Nc3cc(C(=O)N4CCOCC4)cnc3N(C)C(=O)C2)cc1` yielded a Duration of action (Canis familiaris [11]) of 2 h.

In the case of `Cc1nn(C)c2c1N=C(c1ccc(-n3c(C)nc4cnccc43)cc1)CC(=O)N2C`, the Duration of action (Canis familiaris [12]) is reported as 4 h.

`Cc1cc(C)c2c(n1)N(C)C(=O)CC(c1ccc(-n3c(C)nc4cnccc43)cc1)=N2` was tested, and the Duration of action (Canis familiaris [1]) was 9 h.

For `Cc1cc(C)c2c(n1)NC(=O)CC(c1ccc(-n3c(C)nc4cnccc43)cc1)=N2`, the Duration of action (Canis familiaris [6]) was 0 h and the Duration of action (Canis familiaris [7]) was < 8 h.

With `CCOC(=O)C1=C(c2ccc(-n3c(C)nc4cnccc43)cc2)NC(C)=C(C(=O)Nc2ccccn2)C1c1ccccc1Cl` (centres undefined) the Duration of action (Canis familiaris [10]) was 8 h.

For `Cc1nc2cnccc2n1-c1ccc(C2=Nc3cc(Br)cnc3N(C)C(=O)C2)cc1`, the Duration of action (Canis familiaris [12]) was 4 h.
